DNMT1 block: blocks human DNA methyltransferase DNMT1 | P26358 | DNMT1 molecular beacon, Hinp1I cleavage, fluorescence | inhibition (reported as % activation of signal), % at 10 µM | 360,000 tested, 0.83% active; in the data active = inhibition above about 50%
Scp1 inh: Scp-1 (human) phosphatase inhibition. Q9GZU7. Recombinant Scp1, phosphopeptide, malachite green phosphate absorbance. inhibition, % at 20 µM. 340,000 tested, 0.88% active. AID 493091;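 active = inhibition above about 50% at 20 µM, limit read from the data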;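 also: plate controls were DMSO wells with enzyme for no effect and wells lacking enzyme for full effect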
Target sequence (Q9GZU7 76-261 limits assumed): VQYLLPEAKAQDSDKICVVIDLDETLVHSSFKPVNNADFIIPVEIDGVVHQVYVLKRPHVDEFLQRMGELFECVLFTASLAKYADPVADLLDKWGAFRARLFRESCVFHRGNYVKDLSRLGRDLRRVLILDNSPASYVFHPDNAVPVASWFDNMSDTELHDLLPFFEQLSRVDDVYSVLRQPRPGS
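System: SCP-1 catalytic domain; Reagent: Phospho 17-mer peptide substrate; Doses: one concentration, 20 µM, with 1.0% DMSO; Incubation: 45 min room-temperature reaction, 5 min colour, 30 min stabiliser; Signal: Phosphate-binding colour reagent, absorbance read at 630 nm.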
NadD inh: blocks S. aureus nicotinate mononucleotide adenylyltransferase. 360,000 tested, 0.78% active. purified NadD enzyme, colorimetric absorbance read-out. inhibition, % at 20 µM; in the data active = inhibition above about 26%
SUMO1 PPI mod: alters human SUMO1 binding to SIM partners | 360,000 tested, 0.33% active | P63165 | SUMO1 binding to a labelled peptide, TR-FRET, 1 h | inhibition, % at 20 µM; in the data active = inhibition above about 37%
Target sequence (P63165 whole entry, looked up): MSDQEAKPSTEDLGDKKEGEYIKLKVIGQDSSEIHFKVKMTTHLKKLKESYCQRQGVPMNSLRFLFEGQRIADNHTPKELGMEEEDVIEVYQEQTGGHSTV
STEP inh: STEP (human) phosphatase inhibition; recombinant STEP, OMFP fluorogenic substrate, fluorescence; inhibition, % at 20 µM; 360,000 tested, 0.25% active; AID 588621;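 active = inhibition at 20 µM, scaled per plate between control wells, above about 37%, limit read from the data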;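 also: 0% = DMSO with enzyme and substrate and 100% = substrate only without enzyme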
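medium = Bis-Tris buffer pH 6.0, 2.5 mM DTT, 0.005% Tween 20 | test system = STEP (striatal-enriched tyrosine phosphatase) enzyme, cell-free | measure = normalized % inhibition | compound dosing = 20 µM, 1% DMSO | also added = 25 µM OMFP | schedule = reaction 20 min, ambient temperature | measured by = fluorescence read at 480 nm ex / 540 nm em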
LMPTP block: blocks human LMPTP phosphatase. recombinant LMPTP-A, OMFP fluorogenic substrate, fluorescence intensity. 360,000 tested, 0.22% active. AID 651560. inhibition, % at 20 µM;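 active = compounds that cut the enzyme signal by at least half of the control window in the single-dose screen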;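 also: plate controls were DMSO wells with enzyme plus substrate for no effect and substrate without enzyme for full effect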
Target sequence (P24666 whole entry, looked up): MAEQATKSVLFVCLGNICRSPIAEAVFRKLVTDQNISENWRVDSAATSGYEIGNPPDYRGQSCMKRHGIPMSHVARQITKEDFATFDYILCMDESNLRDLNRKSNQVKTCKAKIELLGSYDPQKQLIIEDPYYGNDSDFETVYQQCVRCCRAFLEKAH
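Test system: LMPTP-A phosphatase enzyme. Amount: LMPTP-A at 0.625 nM final in the reaction. Reagent: OMFP substrate, 400 µM final. Times: 50 min at room temperature. Signal: endpoint fluorescence intensity from OMFP dephosphorylation. Read-out basis: % inhibition. Benchmarks: no-enzyme and uninhibited controls.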
Beacon interf DR: shows spectral interference in the DNMT1 beacon assay; IC50, µM; molecular beacon fluorescence, spectral interference counter-screen; shares compounds with DNMT1 block; 200 tested, under 10 active; call rule not given here
DNMT1 confirm: confirmation of human DNMT1 inhibitors | shares compounds with DNMT1 block | DNMT1 molecular beacon HinP1I cleavage, fluorescence | inhibition, % at 10 µM | 2,300 tested, 8% active | AID 602385;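 active = average inhibition of at least 30% in the single-concentration confirmation test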
DNMT1 interf: shows spectral interference in the DNMT1 beacon assay; shares compounds with DNMT1 block; activation (fluorescence interference), % at 10 µM; DNMT1 molecular beacon spectral interference counterscreen, fluorescence 485/520; 2,300 tested, 1% active;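 active = activation of at least 30% at 10 µM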;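 also: DNMT1 catalytic domain with a HinP1I cleavage step and a FAM/dabcyl DNA beacon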
NadD inh conf: NadD (S. aureus) inhibition, single concentration confirmation; shares compounds with NadD inh; purified S. aureus NadD, colorimetric enzyme assay; inhibition, % at 20 µM; 2,000 tested, 13% active; AID 624309; in the data active = inhibition mostly above about 42%, no sharp cut-off; inactive = mostly below about 42%
Numbers without * were called inactive; · = no result given. Hits are enriched below; roughly 2.4% of the tested compounds scored in any of these assays.

SMILES	DNMT1 block	Scp1 inh	NadD inh	SUMO1 PPI mod	STEP inh	LMPTP block	DNMT1 confirm	DNMT1 interf	NadD inh conf	others
Cc1cc2cc(CNC(=O)Nc3ccc(Cl)c(Cl)c3)ccc2n1C	58*	-8	31*	-24	3	5	7	5	17
O=C(COC(=O)C1CCCO1)Nc1cccc(C(F)(F)F)c1 (stereo unspecified)	3	-1	2	1	1	0	·	·	·
CC1=C(C(=O)OC(C)C)C(c2ccc(Cl)cc2)n2c(sc(=Cc3ccc(OCC(=O)O)cc3)c2=O)=N1 (stereo unspecified)	104*	·	30*	106*	87*	88*	105*	-1	14	Beacon interf DR=>99
O=C(CCNC(=O)c1ccc([N+](=O)[O-])cc1)Nc1cccc(S(=O)(=O)N2CCCCC2)c1	-2	-11	-3	-29	0	1	·	·	·
S=c1[nH]nc(-c2ccncc2)n1/N=C/c1cn(-c2ccccc2)nc1-c1ccc(Cl)cc1	75*	12	45*	0	2	2	1	6	5
Cc1ccc(C(=O)Nc2ccc(N3CCCC3)cc2)c(C)c1	54*	-2	32*	-9	4	14	4	-1	4
O=C1CC(c2ccco2)CC(O)=C1C=NCC1CCNCC1 (stereo unspecified)	67*	-5	34*	49*	0	0	1	5	6
COc1cccc(CN2CCN(C(=O)c3ccc(-c4ccccc4)cc3)CC2)c1	-4	-3	-1	-1	-1	1	·	·	·
C=C(C)[C@@H]1CC[C@]2(C(=O)O)CC[C@]3(C)[C@H](CC[C@@H]4[C@@]5(C)CC[C@H](O)C(C)(C)[C@@H]5CC[C@]43C)[C@@H]12	53*	-9	53*	22	0	-3	2	-14	13
C[C@@]12C(=O)N(Cc3ccc(-c4ccccc4)cc3)CC(=O)N1[C@H](/C=C/c1ccccc1)[C@@H]1C(=O)N(c3ccccc3)C(=O)[C@@H]12	-7	-3	0	-4	-2	0	·	·	·
COc1ccc(Oc2c(OC)cc(NCc3ccc(CN)cc3)c3ncccc23)cc1	95*	·	70*	22	4	24	33*	-5	66*	Beacon interf DR=>99
O=[N+]([O-])c1ccc(/C=N/Nc2nc(N3CCCCCC3)nc(N3CCCCCC3)n2)o1	66*	12	65*	-6	2	4	0	1	18
O=C1c2ccccc2C(=O)N1CCc1c(-c2[nH]c3ccccc3c2CCN2C(=O)c3ccccc3C2=O)[nH]c2ccccc12	56*	-4	31*	3	3	-2	3	1	3
O=C(Nc1ccc(N2CCCC2)cc1)c1cc(Br)ccc1Cl	50*	-5	41*	-27	-1	39	1	2	55*
Cc1ccc(Cn2c(=N)c(C(=O)NCc3ccco3)cc3c(=O)n4ccccc4nc32)cc1	82*	33	43*	-5	5	59*	3	-5	39
Cc1cccc2c(N)c3c(nc12)CCCC3 (tested in a mixture with another compound)	6	-3	3	-14	-2	1	·	·	·
COCCn1c(C)cc(C2=NNC(=Nc3ccc(OC)cc3)SC2)c1C	-35	0	28	-1	-1	2	·	·	·
Cc1nc2cc(C)c(C)cc2s1	0	-2	-2	-1	-2	1	·	·	·
O=S(=O)(Nc1c(S(=O)(=O)c2ccccc2)c2nc3ccccc3nc2n1C1CCCCC1)c1ccccc1	67*	4	32*	50*	0	20	46*	-7	48*	Beacon interf DR=>99
CCOc1ccc(/C=C/C(=O)c2cc(Br)ccc(=O)c2O)cc1	68*	-4	32*	0	5	12	10	4	15
COc1cccc(Cn2cnc3c(NS(=O)(=O)c4ccc(Cl)cc4Cl)c(C)c(C)cc32)c1	-10	-2	26	-1	0	4	·	·	·
Cc1cccc(OCC(=O)Nc2ccc(N3CCCC3)cc2)c1C	59*	-7	43*	-26	3	3	21	-5	-2	Beacon interf DR=>99
COCCNC(=O)c1ccc(C2SCC(=O)N2Cc2ccco2)cc1 (stereo unspecified)	-1	-7	4	0	-1	-2	·	·	·
O=C(O)/C(=C\c1cccc(F)c1)c1ccc(S(=O)(=O)N2CCCC2)s1	27	33	0	-2	2	1	·	·	·
COc1cccc(C2c3c(-c4cc(Cl)c(C)cc4O)n[nH]c3C(=O)N2Cc2cccnc2)c1 (stereo unspecified)	98*	3	47*	2	1	8	2	4	43*
SMILES	DNMT1 block	Scp1 inh	NadD inh	SUMO1 PPI mod	STEP inh	LMPTP block	DNMT1 confirm	DNMT1 interf	NadD inh conf	others
O=C(Nc1cccnc1)c1ccc(COc2cc(Cl)ccc2Cl)o1	-6	6	-8	1	-2	0	·	·	·
CCOc1ccc(-c2nnc(SCC(=O)Nc3ccc4c(c3)c3ccccc3n4CC)n2N)cc1	59*	12	31*	7	-2	2	1	2	23
Cc1cccc(C)c1OCC(=O)Nc1cccc(-c2nnc(-c3ccccc3)o2)c1	-5	-8	4	3	3	1	·	·	·
O=C(Nc1ccc(N2CCCC2)cc1)c1ccccc1[N+](=O)[O-]	70*	-9	27*	7	2	42	1	5	16
O=C(Nc1ccc2nn(-c3ccccc3)nc2c1)c1ccco1	-11	-9	-2	-10	-2	2	·	·	·
CC(OC(=O)c1cccc(S(=O)(=O)Nc2ccccc2F)c1)C(=O)NCc1ccc2c(c1)OCO2 (stereo unspecified)	-6	-7	-1	6	1	1	·	·	·
CCN(CC)CCCN(Cc1cc2cc3c(cc2[nH]c1=O)OCO3)C(=S)NCCCOC	6	0	-2	-2	0	-3	·	·	·
Cc1csc(C(C)N(C)C(=O)c2ccc(OC3CCN(Cc4ccccn4)CC3)cc2)n1 (stereo unspecified)	-1	-5	1	0	2	-1	·	·	·
COC(=O)COC(=O)c1ccccc1NC(=O)c1ccccc1	1	-3	-2	1	2	-1	·	·	·
CCCCNC(=O)NS(=O)(=O)c1cnccc1Sc1ccc(Cl)cc1	3	-2	-2	1	-2	-1	·	·	·
Cc1noc(C)c1C(=O)OCC(=O)N(C)C1(C#N)CCCCC1	1	0	2	5	1	-1	·	·	·
N#Cc1c(NC(=O)CSc2nnc(-c3ccco3)n2-c2ccccc2)sc2c1CCC2	67*	4	41*	29	-1	8	0	3	19

Screens from PubChem BioAssay.
